Our source for the MIC90 values is ChEMBL document CHEMBL1157103, “Structure and anti-TB activity of trachylobanes from the liverwort Jungermannia exsertifolia ssp. cordifolia” (2010).

The structures appear in SMILES notation. In brackets after ≈: the same amount, converted by molar mass.

One may read the MIC90 as an inhibitory concentration at the 90% level, which refers to growth in some studies and to a panel of isolates in others.

The subject of the test is Mycobacterium tuberculosis. In words: Antituberculosis activity against Mycobacterium tuberculosis H37Rv ATCC 27294 after 7 to 10 days by microplate alamar blue assay. The format is functional. Summed up: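 Microdilution in 96-well format. Test materials were incubated with virulent M. tuberculosis H37Rv for 7–10 days at 0.1 to 128 μg/mL. Growth was read fluorometrically with Alamar Blue. MIC90 and percent inhibition were calculated against a 1:10 dilution of the inoculum. Rifampin served as the positive control and DMSO as the negative control.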
Turning to `CC(=O)O[C@@H]1CC[C@]2(C)[C@H](CC[C@@]34C[C@@H]5[C@@H](C[C@H]32)[C@]5(C)C4)[C@]1(C)CO`, the MIC90 was 171 µM (≈ 59.3 µg/mL). As for `CC(=O)O[C@@H]1CC[C@@]2(C)[C@@H]3C[C@@H]4[C@H]5C[C@@]3(CC[C@@H]2[C@@]1(C)C=O)C[C@@]45C`, the figure is above 371 µM. In the case of `CC(=O)O[C@@H]1CC[C@@]2(C)[C@@H]3C[C@@H]4[C@H]5C[C@@]3(CC[C@@H]2[C@]1(C)C=O)C[C@@]45C` it was above 371 µM; in that of `CC1(C)CCC[C@]2(C)[C@@H]1CC[C@@]13C[C@@H]4[C@@H](C[C@H]12)[C@]4(CO)C3`, 446 µM (≈ 129 µg/mL).

Compound `CC1(C)[C@H](O)CC[C@]2(C)[C@@H]1CC[C@@]13C[C@@H]4[C@@H](C[C@H]12)[C@]4(C(=O)O)C3` yielded an MIC90 above 402 µM.

As for `CC1(C)CCC[C@]2(C)[C@@H]1CC[C@@]13C[C@@H]4[C@@H](C[C@H]12)[C@]4(C=O)C3`, the MIC90 came to 85 µM (≈ 24.3 µg/mL). In the case of `CC(=O)OC[C@]1(C)[C@H]2CC[C@@]34C[C@@H]5[C@@H](C[C@H]3[C@]2(C)CC[C@H]1O)[C@]5(C)C4` it was above 370 µM. As for `CC(=O)O[C@@H]1CC[C@]2(C)[C@H](CC[C@@]34C[C@@H]5[C@@H](C[C@H]32)[C@]5(C)C4)C1(C)C`, the figure is 337 µM (≈ 111 µg/mL); as for `CO[C@H]1/C=C/O[C@@]2(C)Oc3c(C)c(O)c4c(O)c(c(/C=N/N5CCN(C)CC5)c(O)c4c3C2=O)NC(=O)/C(C)=C\C=C\[C@H](C)[C@H](O)[C@@H](C)[C@@H](O)[C@@H](C)[C@H](OC(C)=O)[C@@H]1C` [RIFAMPIN], below 0.15 µM; as for `CC(=O)OC[C@@]1(C(=O)O)[C@H](OC(C)=O)CC[C@@]2(C)[C@@H]3C[C@@H]4[C@H]5C[C@@]3(CC[C@@H]21)C[C@@]45C`, above 306 µM. In the case of `CC(=O)O[C@@H]1CC[C@]2(C)[C@H](CC[C@@]34C[C@@H]5[C@@H](C[C@H]32)[C@]5(C)C4)[C@@]1(C)CO` it was above 370 µM; in that of `CC1(C)[C@H](O)CC[C@]2(C)[C@@H]1CC[C@@]13C[C@@H]4[C@@H](C[C@H]12)[C@]4(C)C3`, 212 µM (≈ 61.2 µg/mL). On to `CC1(C)C(=O)CC[C@@]2(C)[C@@H]3C[C@@H]4[C@@H]5C[C@@]3(CC[C@@H]12)C[C@@]45C`, for which the MIC90 amounted to 173 µM (≈ 49.6 µg/mL).
